Assay outcomes (PubChem BioAssay)
Dynein transport – blocks dynein driven cargo transport along microtubules; hit rate 0.47% among 220,000; AID 1381; z-score, hits read low; 3617.4 mouse cells, GR-EGFP nuclear translocation imaging; test concentration mostly 20 µM; stimulated with dexamethasone, 1 µM; stronger effect = lower value;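 active = plate z-score of nuclear minus cytoplasmic receptor signal below a set negative limit, without overly bright fluorescence or cell loss, cut at about -3.5 in these data, passing the limit was not always enough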;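 note: z-score of nuclear minus cytoplasmic ring GR-EGFP intensity difference per well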
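Buffer or medium: Induction medium lacking tetracycline, stripped serum | Also added: Dexamethasone agonist, 1.0 µM final, for 30 min | Timing: 48 h induction, 1 h compound, 30 min dex at 37 °C | Detection: Formaldehyde fixation, Hoechst nuclear stain, 10x automated fluorescence imaging | Measure: Nuclear versus cytoplasmic GR-EGFP signal, averaged per well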
Lmaj promast – reduces viability of Leishmania major promastigotes; resazurin fluorescence viability; inhibition, % at 10 µM; hit rate 9% among 200,000; AID 1063; in the data active = inhibition above about 50%;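 note: promastigotes grown with compound for 44 hours at 28 °C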
bCat KO growth – beta-catenin-lacking colon tumor cell growth suppression | HCT116 beta-catenin knockout viability, CellTiter-Glo, 60 h; stronger effect = lower value | viability, % at 10 µM | hit rate 1.5% among 140,000;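 active = viability at or under a set limit, the compound median less 4 SD, cut at about 6% in these data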;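 note: 0% = Hyamine 1622 control at 20 µM and 100% = untreated cell control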
Autophagy mod – alters autophagy in cells | hit rate 0.98% among 190,000 | calls only at 10 µM (by protocol) | MEF GFP-LC3 puncta imaging; test concentration mostly 10 µM | AID 463193;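 active = percentage of spot-positive cells more than 3 SD above its plate mean, without a fluorescence outlier flag or 80% toxicity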;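 note: spot-positive cell cutoff set from DMSO-treated cells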
PTEN del growth – PTEN-deleted cell growth suppression; viability, % at 10 µM; hit rate 1.2% among 140,000; HCT116 PTEN-null viability, CellTiter-Glo, 60 h; stronger effect = lower value;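 active = viability at or below a set limit, 4 SD under the median of all tested compounds, cut at about 3.7% in these data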;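 note: PTEN knockout HCT116 line with beta catenin targeted HCT116 as companion control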
The depositor's hits bear a star; i = inactive; ? = inconclusive; / = not tested or not shown; + = active, no number. Most compounds without a hit are left out; they make up all but 9.2% or so of the library.

SMILES	Dynein transport	Lmaj promast	bCat KO growth	Autophagy mod	PTEN del growth
CCOC(=O)c1sc(NC(=O)C(C)Sc2nc(N)cc(=O)[nH]2)nc1C (centres undefined)	-0.263	-6.3	/	i	/
O=C(NCCN1CCc2ccccc2C1)C1CCN(S(=O)(=O)N2CCC3(CC2)OCCO3)CC1	-0.219	-5.5	84.7	i	90.5
CC(=O)N(C1=C(Cl)C(=O)c2ccccc2C1=O)C1CCCCC1	-6.01*	/	/	/	/
O=C(Nc1cccnc1)c1ccc(COc2ccccc2Br)o1	-1.15	12.6	25.6	+	26.5
Cn1c(=N)n(CC(O)c2ccco2)c2ccccc21 (centres undefined)	-0.881	5.1	92.4	i	88.8
Fc1ccccc1CSCc1nc2ccccc2[nH]1	-1.42	10.2	/	+	/
C/C(=N\NC(=O)c1cc(C(C)C)[nH]n1)c1ccco1	-0.25	0.1	101.9	+	97.1
Cc1ccc(NC(=O)CN2CCC(NC(=O)Cc3ccccc3)CC2)cc1C	0.512	-2.7	91.5	i	93.7
COc1ccc(S(=O)(=O)N2CCN(S(=O)(=O)c3ccc4c(c3)OCCO4)CC2)cc1C	-1.47	60.9*	79.2	i	86.5
CC(=O)c1c(C)nc(-c2ccc(Cl)cc2Cl)n1O	0.415	-4.8	88.6	i	1.2*
COc1cccc(/C=C/C(=O)c2ccc(NC3=NCCCS3)cc2)c1	-1.92	99.0*	/	i	/
CCN(c1ccc(N=Cc2c(O)n(Cc3ccc(OC)cc3)c(=O)c3ccccc23)cc1)C(C)C	-2.58	10.3	/	?	/
Cc1ccc(NC(=O)c2ccc(N/N=C/c3cccc(O)c3)c([N+](=O)[O-])c2)cc1	-0.028	-3.1	2.9*	i	1.9*
Cc1ccc(C(=O)Nc2cccnc2)cc1NC(=O)c1ccco1	-0.33	6.3	97.2	i	94.9
CCN(CC)c1ccc(NC(=O)c2ccc(=O)[nH]c2)cc1S(=O)(=O)Nc1ccccc1OC	-0.00231	1.2	/	i	/
CCOc1ccc(N2C(=O)/C(=C/c3cc(OC)c(OC)c(OC)c3)N(CC(=O)OC)C2=S)cc1	-2.6	99.8*	15.2	i	14.2
Cc1ccc(C(C)C)cc1OCC(=O)N/N=C/c1ccc2c(c1)OCCO2	2.06	90.0*	82.4	i	89.4
CC(=O)Nc1ccc(NC(=O)CN2CCN(c3cccc(C(F)(F)F)c3)CC2)cc1	-0.607	5.2	80.4	i	84.0
Cc1ccccc1NC(=O)C(=Cc1ccc(C(=O)O)cc1)C(=O)Nc1ccccc1C	-2.61	22.8	/	i	/
O=C(CSc1ccncc1)Nc1ccc(S(=O)(=O)Nc2nccs2)cc1	0.87	3.1	/	i	/
O=C(CC(SCc1ccco1)c1ccc(O)cc1)c1cccs1 (centres undefined)	2.5	28.8	11.1	i	20.3
Cc1ccc(S(=O)(=O)NC(C(=O)Oc2ccc3c(C(F)(F)F)cc(=O)oc3c2)c2ccccc2)cc1 (centres undefined)	-3.04	-6.8	100.1	i	95.0
CN(CCn1ccnc1)Cc1cn(-c2ccccc2)nc1-c1ccc2c(c1)OCO2	-0.179	93.6*	/	i	/
Cc1cc(NC(=O)CN2C(=O)NC3(CCCCC3)C2=O)no1	0.615	-4.5	85.3	i	96.7
Cc1c(NC(=O)c2nn3c(C(F)(F)F)cc(-c4ccccc4)nc3c2Cl)c(=O)n(-c2ccccc2)n1C	0.891	2.7	74.7	i	74.7
SMILES	Dynein transport	Lmaj promast	bCat KO growth	Autophagy mod	PTEN del growth
Cc1ccc(-c2cc3ccccc3nc2N2CCOCC2)cc1	0.715	14.7	/	+	/
COc1cc(CNCCN2CCOCC2)ccc1OCc1ccc(Cl)cc1	0.587	94.3*	74.8	i	71.9
CC1CC(C)CN(CCCNC(=O)c2ccc3c(SCC(=O)O)c4c(nc3c2)CCC4)C1 (centres undefined)	0.258	/	/	/	/
CCCOc1ccc(C(O)C(CN2CCOCC2)c2ccccc2)cc1 (centres undefined)	-0.944	89.3*	95.5	i	98.8
CC(C)CC(c1nnnn1C1CCCC1)N1CCC(C(N)=O)CC1 (centres undefined)	1.17	-3.2	/	i	/
CCOc1cccc(-c2nnc3sc(C4CCCCC4)nn23)c1	-0.359	18.6	6.1*	i	7.8
CCCCCCNC(=O)C(C#N)c1nc2ccccc2nc1N1CCCC1 (centres undefined)	0.9	0.1	93.7	+	88.4
O=C(/C=C/c1ccccc1)NCCSc1ccc(Cl)cc1	-0.487	-6.3	97.9	i	101.9
O=C(Cc1ccc(-n2c(=O)[nH]c3ccsc3c2=O)cc1)N1CCN(c2ccc(Cl)cc2)CC1	1.04	70.1*	91.2	i	91.2
COc1ccc2[nH]c(=O)c(CN(CCc3ccccc3)Cc3nnnn3CC3CCCO3)cc2c1 (centres undefined)	3.43	14.7	95.0	i	79.9
C=CCN(CC=C)C(=O)c1cc(Cl)ccc1[N+](=O)[O-]	-0.0304	51.3*	90.7	i	87.1
COc1ccc(C2C(C#N)=C(N)Nc3nc4ccccc4n32)cc1 (centres undefined)	0.452	64.7*	94.6	i	95.5
CC(=O)N1CCc2c(sc3c2c(=O)n(-c2ccccc2)c(=O)n3Cc2ccccc2Cl)C1	0.591	98.0*	91.0	i	90.7
C=CCON/C(CCC)=C1\C(=O)C(C(=O)OC)C(C)(C)CC1=NC (centres undefined)	-0.445	4.1	/	i	/
CN1C(=O)NC(NS(=O)(=O)c2ccc(N)cc2)(C(F)(F)F)C1=O (centres undefined)	1.02	5.1	/	i	/
Cc1cc(=O)c(C(=O)O)nn1-c1ccccc1	-0.268	-5.5	/	i	/
Cc1cc(NC(=O)c2ccccc2)sc1C	-0.558	-1.6	75.5	i	71.9
C=CCn1cnc2c(nnn2Cc2ccc(F)cc2)c1=O	-0.459	/	/	/	/
COc1ccccc1N1CCN(S(=O)(=O)c2ccc3nc(-c4ccccc4)[nH]c3c2)CC1	1.72	56.8*	61.6	i	70.3
Cc1ccc(C=Nc2ccc(N(C)C)cc2)o1	-1.35	80.2*	5.4*	i	37.9
COc1ccc(NC(=S)N(CCCN2CCN(C)CC2)Cc2cccs2)cc1	1.14	4.1	86.6	i	93.9
Cc1cc(S(=O)(=O)NCc2ccccc2)ccc1OCC(=O)Nc1cccc([N+](=O)[O-])c1	0.665	98.8*	39.3	i	21.2
O=S(=O)(c1ccc2ccccc2c1)N1CCN(C2CCN(Cc3ccccc3)CC2)CC1	0.173	97.2*	50.9	i	52.4
Cc1ccc(NC(=O)C(C)c2ccc([N+](=O)[O-])cc2)cc1Cl (centres undefined)	0.262	56.0*	57.8	i	46.2
C=CCN(CC=C)S(=O)(=O)c1ccc2nc(NC(=O)C3CCCO3)sc2c1 (centres undefined)	-0.32	68.0*	79.3	i	82.3
SMILES	Dynein transport	Lmaj promast	bCat KO growth	Autophagy mod	PTEN del growth
CCN(CC)S(=O)(=O)c1ccc2c(c1)nc(SCC(=O)NC1CC1)n2-c1ccccc1OC	-1.47	79.7*	89.0	i	82.0
COc1ccc(N=C2SC(CC(=O)Nc3ccccc3)C(=O)N2Cc2ccccn2)cc1 (centres undefined)	-0.741	38.4	/	i	/
O=C(CNCc1cccs1)Nc1ccc(S(=O)(=O)N2CCCCC2)cc1	0.735	-0.2	/	i	/
CCN(CC(=O)Nc1cc(C)nn1-c1nc(C)cc(C)n1)Cc1ccccc1	-0.354	52.6*	56.4	i	52.5
Cc1ccc(S(=O)(=O)N2CCC(c3nc4c(nnn4Cc4ccccc4)c(=O)[nH]3)CC2)cc1	0.885	-5.6	/	+	/
CCc1ccccc1NC(=O)c1ccc(NCCc2ccccc2)c([N+](=O)[O-])c1	0.0207	67.4*	88.6	i	92.5
